Active and inactive are the calls of the source. No cut-off for these calls is given here.
Legend:
Type in all cases: cell-based
SK-N-BE(2) [1] = assay: Cytotoxicity against human SKNBE2 cells assessed as reduction in cell viability at 5 to 100 uM incubated for 18 hrs by Cell titer-glo assay; conditions: dose 5-100 µM
Procedure, shortened: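 Cells seeded at 1.5 million per 10-cm dish. Next day they were replated at 10,000 cells/well and rested 4 h. Ligand or vehicle (water, ethanol or DMSO, by ligand) was added in dose-response format in quadruplicate. After 18 h, viability was read by CellTiter-Glo luminescence. Data are mean ± s.e.m., generally representative of 2 independent experiments. One-way ANOVA versus vehicle.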

PC-12 = assay: Modulation of Gal4-fused VP16 expressed in PC12 cells co-transfected with UAS repoter gene assessed as decrease in luciferase activity at 5 to 100 uM incubated for 18 hrs by luciferase reporter gene assay; conditions: Human alphaherpesvirus 2, filed as modulator, dose 5-100 µM
Procedure, shortened: (§1)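 Cells in 10-cm dishes were transfected with Gal4-VP16 expression plasmid (2 μg) plus 5xUAS-luciferase reporter (2 μg) for 18 h. They were replated at 10,000 cells/well for 4 h, then given ligand or vehicle (water, ethanol or DMSO) in quadruplicate for 18 h. Luciferase was read with Britelite Plus. Fold change is versus vehicle-treated cells, with one-way ANOVA versus vehicle.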

HEK293T = assay: Modulation of Gal4-fused VP16 expressed in HEK293T cells co-transfected with UAS repoter gene assessed as decrease in luciferase activity at 5 to 100 uM incubated for 18 hrs by luciferase reporter gene assay; conditions: Human alphaherpesvirus 2, filed as modulator, dose 5-100 µM; procedure, shortened: as §1
SK-N-BE(2) [2] = assay: Cytotoxicity against human SKNBE(2) cells assessed as reduction in cell viability at 1.56 to 6.25 microM incubated for 18 hrs by Cell titer-glo assay; conditions: dose 1.56-6.25 µM
Procedure, shortened: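 Cells seeded 1.5 million per 10-cm dish; next day replated at 10,000 cells/well in 384-well format, 4 h, then ligand or vehicle (water, ethanol or DMSO by ligand) added in quadruplicate for 18 h; viability read by CellTiter-Glo luminescence. Mean ± s.e.m. (n=4), generally 2 independent experiments; one-way ANOVA versus vehicle.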

[3] = target: Nuclear receptor subfamily 4 group A member 2 (Homo sapiens) (UniProt P43354); assay: Modulation of full length human Nurr1 expressed in SKNBE(2) cells co-transfected with RXRalpha and luciferase reporter plasmid harboring NBRE response element assessed as increase in luciferase activity at 1.56 to 6.25 uM incubated for 18 by luciferase reporter gene assay; conditions: SKNBE2, filed as modulator, dose 1.56-6.25 µM, time 18.0 hrs
Chain of Nuclear receptor subfamily 4 group A member 2 (Homo sapiens) (P43354 whole entry): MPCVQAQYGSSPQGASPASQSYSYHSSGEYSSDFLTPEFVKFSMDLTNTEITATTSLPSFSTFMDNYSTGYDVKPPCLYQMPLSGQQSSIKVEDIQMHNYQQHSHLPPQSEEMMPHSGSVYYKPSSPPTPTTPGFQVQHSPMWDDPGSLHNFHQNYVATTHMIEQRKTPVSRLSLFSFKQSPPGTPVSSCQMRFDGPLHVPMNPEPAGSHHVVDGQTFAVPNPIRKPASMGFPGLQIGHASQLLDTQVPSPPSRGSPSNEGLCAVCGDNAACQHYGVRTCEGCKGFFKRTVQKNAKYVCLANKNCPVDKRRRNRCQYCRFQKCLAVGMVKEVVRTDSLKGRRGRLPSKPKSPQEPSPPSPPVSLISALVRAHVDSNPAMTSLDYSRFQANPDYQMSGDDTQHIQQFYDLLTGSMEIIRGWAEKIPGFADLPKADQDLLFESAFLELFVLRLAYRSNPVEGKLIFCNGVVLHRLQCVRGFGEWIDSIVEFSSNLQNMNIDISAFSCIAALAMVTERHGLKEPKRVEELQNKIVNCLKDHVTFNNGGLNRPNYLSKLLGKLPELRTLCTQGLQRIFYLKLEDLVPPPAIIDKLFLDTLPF

[4] = target: Nuclear receptor subfamily 4 group A member 2 (Homo sapiens) (UniProt P43354); assay: Modulation of full length human Nurr1 expressed in HEK293T cells co-transfected with RXRalpha and luciferase reporter plasmid harboring NurRE response element assessed as decrease in luciferase activity at 1.56 to 6.25 uM incubated for 18 by luciferase reporter gene assay; conditions: filed as modulator, dose 1.56-6.25 µM, time 18.0 hrs
[5] = target: Nuclear receptor subfamily 4 group A member 2 (Homo sapiens) (UniProt P43354); assay: Modulation of full length human Nurr1 expressed in HEK293T cells co-transfected with RXRalpha and luciferase reporter plasmid harboring NBRE response element assessed as increase in luciferase activity at 1.56 to 6.25 uM incubated for 18 by luciferase reporter gene assay; conditions: filed as modulator, dose 1.56-6.25 µM, time 18.0 hrs
[6] = target: Nuclear receptor subfamily 4 group A member 2 (Homo sapiens) (UniProt P43354); assay: Modulation of full length human Nurr1 expressed in PC12 cells co-transfected with luciferase reporter plasmid harboring NBRE response element assessed as increase in luciferase activity at 1.56 to 6.25 uM incubated for 18 by luciferase reporter gene assay; conditions: PC-12, filed as modulator, dose 1.56-6.25 µM, time 18.0 hrs
Procedure, shortened: (§2)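 Cells transfected (Lipofectamine 2000, 18 h) with full-length Nurr1 expression plasmid (2 μg) and 3xNBRE- or 3xNurRE-luciferase reporter (6 μg), no internal control normalisation; replated 10,000 cells/well, 4 h; ligand or vehicle in quadruplicate for 18 h; Britelite Plus luminescence as fold change over vehicle. Mean ± s.e.m. (n=4); one-way ANOVA versus vehicle.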

[7] = target: Nuclear receptor subfamily 4 group A member 2 (Homo sapiens) (UniProt P43354); assay: Modulation of full length human Nurr1 expressed in HEK293T cells co-transfected with luciferase reporter plasmid harboring NurRE response element assessed as increase in luciferase activity at 1.56 to 6.25 uM incubated for 18 by luciferase reporter gene assay; conditions: filed as modulator, dose 1.56-6.25 µM, time 18.0 hrs; procedure, shortened: as §2

For `CCCCCCCC(=O)c1c(O)cc(O)cc1CC(=O)OCC` [CYTOSPORONE B], the Activity (SK-N-BE(2) [1]) was “Toxic”, the Activity (PC-12) was “Active” and the Activity (HEK293T) was “Active”.

For `CC1=C(O)C(=O)C=C2C1=CC=C1[C@@]2(C)CC[C@@]2(C)[C@@H]3C[C@](C)(C(=O)O)CC[C@]3(C)CC[C@]12C` [CELASTROL], the Activity (SK-N-BE(2) [2]) was “Toxic”, the Activity [3] was “Active” and the Activity [4] was “Active”. For the same compound, the Activity [5] was “Active”, the Activity [6] was “Active” and the Activity [7] was “Active”.
